Assay results as given in ChEMBL document CHEMBL1150059, “Antifungal activity of meridine, a natural product from the marine sponge Corticium sp” (J Nat Prod, 1992).
Converted amounts (≈) assume the structure as drawn. The source made the active and inactive calls. No cut-off for these calls is given here.

Key:
Candida albicans [1] = assay: Antifungal activity against Candida albicans 44506 assessed as inhibition of U-14C-leucine incorporation into TCA precipitable material after 1 hr; assay type: functional, organism-based; conditions: Candida albicans, 44506, 1 h
Method in brief: (§1)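 Candida grown overnight in YNBG to mid-log phase, washed with saline, and resuspended in YNB lacking the precursor under study. Compound preincubated 30 min at 37°. 14C-labelled acetate, adenine, glucose or leucine (per line) then added, with incorporation followed 60 min (linear). Stopped with ice-cold TCA, 5% final. IC50 is the concentration giving 50% inhibition versus control.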

Candida albicans [2] = assay: Antifungal activity against Candida albicans 44506 assessed as inhibition of U-14C-acetate incorporation into TCA precipitable material after 1 hr; assay type: functional, organism-based; conditions: Candida albicans, 44506, 1 h; method in brief: as §1
Candida albicans [3] = assay: Antifungal activity against Candida albicans 44506 assessed as inhibition of U-14C-adenine incorporation into TCA precipitable material after 1 hr; assay type: functional, organism-based; conditions: Candida albicans, 44506, 1 h; method in brief: as §1
Candida albicans [4] = assay: Antifungal activity against Candida albicans 44506 assessed as inhibition of U-14C-glucose incorporation into TCA precipitable material after 1 hr; assay type: functional, organism-based; conditions: Candida albicans, 44506, 1 h; method in brief: as §1
Candida albicans [5] = assay: Antifungal activity against Candida albicans 44506 in RPMI-1640 medium after 18 to 24 hrs by twofold broth dilution method; assay type: functional
Method in brief: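 Twofold broth microdilution in RPMI-1640 (pH 7.2, unbuffered), inoculum 10^3 cells/ml. Incubated 18–24 h at 37° under 5% CO2. MIC read visually as the lowest concentration giving complete growth inhibition. Average of triplicates.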

Candida albicans [6] = assay: Antifungal activity against Candida albicans 44506 in Sabouraud dextrose broth after 18 to 24 hrs by twofold broth dilution method; assay type: functional
Method in brief: (§2)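 Inoculum 10^3 cells/ml, incubated 18–24 h at 37°. MIC read visually as the lowest concentration with complete growth inhibition. Average of triplicates.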

Epidermophyton floccosum = assay: Antifungal activity against Epidermophyton floccosum 25066 after 18 to 24 hrs by twofold broth dilution method; assay type: functional
Pseudomonas aeruginosa = assay: Antibacterial activity against Pseudomonas aeruginosa 27853 after 18 to 24 hrs by twofold broth dilution method; assay type: functional, organism-based
Method in brief: (§3)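 Twofold serial dilutions in Mueller-Hinton broth supplemented with Mg2+ and Ca2+. Inoculum 10^3 cells/ml, with cell density counted by hemocytometer. Incubated 18–24 h at 37°. MIC is the lowest concentration giving complete visual inhibition of growth. Triplicate determinations, reported as the average.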

Trichosporon beigelii = assay: Antifungal activity against Trichosporon beigelii 28592 after 18 to 24 hrs by twofold broth dilution method; assay type: functional
Candida albicans [7] = assay: Antifungal activity against Candida albicans 44506 in RPMI-1640 medium after 7 days in pH 6 buffer by agar dilution method; assay type: functional; conditions: Candida albicans, 44506, 168 h
Candida albicans [8] = assay: Antifungal activity against Candida albicans 44506 in YNBG medium of pH 5.4 after 7 days by agar dilution method; assay type: functional; conditions: Candida albicans, 44506, 168 h
Candida albicans [9] = assay: Antifungal activity against Candida albicans 44506 in RPMI-1640 medium after 7 days in pH 5 buffer by agar dilution method; assay type: functional; conditions: Candida albicans, 44506, 168 h
[10] = tested on: Scopulariopsis brevicaulis; assay: Antifungal activity against Scopulariopsis brevicaulis 36840 after 18 to 24 hrs by twofold broth dilution method; assay type: functional
Cryptococcus neoformans [11] = assay: Antifungal activity against Cryptococcus neoformans 32045 after 24 to 48 hrs; assay type: functional
Method in brief: (§4)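 MFC taken from the broth MIC plates: wells resuspended, and 1 µl streaked onto Sabouraud dextrose agar (Candida) or Emmon's SDA (Cryptococcus). Scored after 24–48 h at 37°. MFC is the lowest concentration killing 99% of the inoculum. Average of triplicates.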

Candida albicans [12] = assay: Antifungal activity against Candida albicans 44506 in Sabouraud dextrose broth after 24 to 48 hrs; assay type: functional; method in brief: as §4
Nannizzia gypsea = assay: Antifungal activity against Microsporum gypseum 42960 after 18 to 24 hrs by twofold broth dilution method; assay type: functional
Cryptococcus neoformans [13] = assay: Antifungal activity against Cryptococcus neoformans 32045 after 48 hrs by twofold broth dilution method; assay type: functional; conditions: Cryptococcus neoformans, 32045, 48 h
Method in brief: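 Broth microdilution with twofold compound dilutions and an inoculum of 10^3 cells/ml. Incubated 48 h at 37°. MIC is the visually read lowest concentration completely inhibiting growth. Triplicate average.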

Bacillus subtilis = assay: Antibacterial activity against Bacillus subtilis 6633 after 18 to 24 hrs by twofold broth dilution method; assay type: functional; method in brief: as §3
Candida albicans [14] = assay: Antifungal activity against Candida albicans 44506 in YNBG medium after 7 days in pH 7 buffer by agar dilution method; assay type: functional; conditions: Candida albicans, 44506, 168 h
Candida albicans [15] = assay: Antifungal activity against Candida albicans 44506 in YNBG medium after 7 days in pH 5 buffer by agar dilution method; assay type: functional; conditions: Candida albicans, 44506, 168 h
Candida albicans [16] = assay: Antifungal activity against Candida albicans 44506 in RPMI-1640 medium after 7 days in pH 8 buffer by agar dilution method; assay type: functional; conditions: Candida albicans, 44506, 168 h
Candida albicans [17] = assay: Antifungal activity against Candida albicans 44506 in YNBG medium after 7 days in pH 6 buffer by agar dilution method; assay type: functional; conditions: Candida albicans, 44506, 168 h
[18] = tested on: Trichophyton mentagrophytes; assay: Antifungal activity against Trichophyton mentagrophytes 9533 after 18 to 24 hrs by twofold broth dilution method; assay type: functional
Candida albicans [19] = assay: Antifungal activity against Candida albicans 44506 in YNBG medium after 7 days in pH 4 buffer by agar dilution method; assay type: functional; conditions: Candida albicans, 44506, 168 h
Candida albicans [20] = assay: Antifungal activity against Candida albicans 44506 in RPMI-1640 medium after 7 days in pH 7 buffer by agar dilution method; assay type: functional; conditions: Candida albicans, 44506, 168 h
Candida albicans [21] = assay: Antifungal activity against Candida albicans 44506 in YNBG medium after 7 days in pH 8 buffer by agar dilution method; assay type: functional; conditions: Candida albicans, 44506, 168 h
Candida albicans [22] = assay: Antifungal activity against Candida albicans 44506 in RPMI-1640 medium of pH 7.2 after 7 days by agar dilution method; assay type: functional; conditions: Candida albicans, 44506, 168 h
Sporothrix schenckii = assay: Antifungal activity against Sporothrix schenckii 14284 after 18 to 24 hrs by twofold broth dilution method; assay type: functional
Candida albicans [23] = assay: Antifungal activity against Candida albicans 44506 in RPMI-1640 medium after 24 to 48 hrs; assay type: functional; method in brief: as §4
Candida albicans [24] = assay: Antifungal activity against Candida albicans 44506 in YNBG medium after 18 to 24 hrs by twofold broth dilution method; assay type: functional; method in brief: as §2
Escherichia coli = assay: Antibacterial activity against Escherichia coli HBOI 001 after 18 to 24 hrs by twofold broth dilution method; assay type: functional, organism-based; method in brief: as §3
Candida albicans [25] = assay: Antifungal activity against Candida albicans 44506 in RPMI-1640 medium after 7 days in pH 4 buffer by agar dilution method; assay type: functional; conditions: Candida albicans, 44506, 168 h

With `CN(CC[C@H](N)CC(=O)N[C@H]1C=C[C@H](n2ccc(N)nc2=O)O[C@@H]1C(=O)O)C(=N)N` [BLASTICIDIN_S] the IC50 (Candida albicans [1]) was 6 µg/mL (≈ 14.2 µM), the IC50 (Candida albicans [2]) was over 100 µg/mL and the IC50 (Candida albicans [3]) was over 100 µg/mL. It also gave an IC50 (Candida albicans [4]) of over 100 µg/mL.

Work on `Nc1nc(=O)[nH]cc1F` [FLUCYTOSINE] yielded an IC50 (Candida albicans [1]) of over 100 µg/mL, an IC50 (Candida albicans [2]) of over 100 µg/mL and an IC50 (Candida albicans [3]) of 6 µg/mL (≈ 46.5 µM). For the same compound, the IC50 (Candida albicans [4]) was over 100 µg/mL.

Work on `CC(=O)N1CCN(c2ccc(OCC3COC(Cn4ccnc4)(c4ccc(Cl)cc4Cl)O3)cc2)CC1` (centres undefined) [KETOCONAZOLE] yielded an MIC (Candida albicans [5]) of 0.008 µg/mL (≈ 0.0151 µM) and an MIC (Candida albicans [6]) of 0.062 µg/mL (≈ 0.117 µM).

`O=C1c2nccc(O)c2-c2nc3ccccc3c3ccnc1c23` [MERIDINE] was tested, and the MIC (Epidermophyton floccosum) was 1.6 µg/mL (≈ 5.35 µM), the Activity (Pseudomonas aeruginosa) was “inactive” and the MIC (Trichosporon beigelii) was over 25 µg/mL. The MIC (Candida albicans [7]) was 0.31 µg/mL (≈ 1.04 µM), the MIC (Candida albicans [8]) was 2.5 µg/mL (≈ 8.35 µM) and the MIC (Candida albicans [9]) was 0.62 µg/mL (≈ 2.07 µM). The MIC [10] was over 25 µg/mL, the MFC (Cryptococcus neoformans [11]) was 6.2 µg/mL (≈ 20.7 µM) and the MFC (Candida albicans [12]) was 3.1 µg/mL (≈ 10.4 µM). It also gave an MIC (Nannizzia gypsea) of 25 µg/mL (≈ 83.5 µM), an MIC (Cryptococcus neoformans [13]) of 0.8 µg/mL (≈ 2.67 µM) and an MIC (Bacillus subtilis) of 3.1 µg/mL (≈ 10.4 µM). The IC50 (Candida albicans [1]) was 50 µg/mL (≈ 167 µM), the MIC (Candida albicans [5]) was 0.2 µg/mL (≈ 0.668 µM) and the MIC (Candida albicans [14]) was 1.2 µg/mL (≈ 4.01 µM). For the same compound, the MIC (Candida albicans [15]) was 2.5 µg/mL (≈ 8.35 µM), the MIC (Candida albicans [16]) was 0.31 µg/mL (≈ 1.04 µM) and the MIC (Candida albicans [17]) was 1.2 µg/mL (≈ 4.01 µM). It also gave an IC50 (Candida albicans [2]) of over 100 µg/mL, an MIC [18] of 6.2 µg/mL (≈ 20.7 µM) and an MIC (Candida albicans [19]) of 2.5 µg/mL (≈ 8.35 µM). It also gave an IC50 (Candida albicans [3]) of 1 µg/mL (≈ 3.34 µM), an MIC (Candida albicans [20]) of 0.31 µg/mL (≈ 1.04 µM) and an MIC (Candida albicans [21]) of 1.2 µg/mL (≈ 4.01 µM). It also gave an MIC (Candida albicans [22]) of 0.31 µg/mL (≈ 1.04 µM), an MIC (Sporothrix schenckii) of over 25 µg/mL and an MIC (Candida albicans [6]) of 3.1 µg/mL (≈ 10.4 µM). For the same compound, the MFC (Candida albicans [23]) was 0.2 µg/mL (≈ 0.668 µM), the MIC (Candida albicans [24]) was 2.5 µg/mL (≈ 8.35 µM) and the Activity (Escherichia coli) was “inactive”. It also gave an MIC (Candida albicans [25]) of 0.62 µg/mL (≈ 2.07 µM) and an IC50 (Candida albicans [4]) of over 100 µg/mL.

`Clc1ccc(COC(Cn2ccnc2)c2ccc(Cl)cc2Cl)c(Cl)c1` (centres undefined) [MICONAZOLE] gave an MIC (Candida albicans [5]) of 0.03 µg/mL (≈ 0.0721 µM) and an MIC (Candida albicans [6]) of 25 µg/mL (≈ 60.1 µM).
